Test results: publication PMC4102602 (European journal of oral sciences, 2013)
Like-named read-outs stand apart in the source and are kept apart here. Values belong to the substance of their own block, whether it stands above or below them.

Assays:
[1] = tested on: MC3T3-E1 osteoblast-like cells; details: osteogenic cell attachment; cited from earlier work
[2] = tested on: MC3T3 cells (RGD-binding integrin receptors); format: cell-based, mouse; details: for residual MC3T3 cell attachment activity after preincubating cells with RGD: 30 min preincubation, 25 μM peptide coating concentration, Fig. 4A; for cell attachment activity remaining after preincubating cells with RGD: mean ± S.E, N = 5-6
Summary of the method: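 MC3T3 cells were preincubated in tubes for 30 min with RGD tripeptide (up to 500 μM) in serum-free medium with 0.1% BSA. FBS was then added to 10% v/v, and cells were pelleted (600 × g, 5 min) and washed twice. Cells were plated at 30,000/well on BSA-aftercoated polystyrene wells coated with 25 μM peptide for 2 h at 37°C. Attachment was read by hexosaminidase activity, as % of no-RGD control.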

[3] = tested on: MG63 human osteoblast-like cells; format: cell-based; details: over the range of surface concentrations shown for P3 in Fig. 3; mean ± S.E; N = at least 6
Summary of the method: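 MG63 cells grown in MEM plus NEAA with heat-inactivated 10% FBS. 96-well non-tissue-culture polystyrene plates were coated with peptide, washed, aftercoated with BSA and washed; uncoated plates served as control. Cells were seeded at 30,000/well in serum-free medium for 2 h at 37°C, washed three times with PBS, and counted by hexosaminidase activity as percent of control. Adsorbed peptide was quantified by micro BCA at 562 nm.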

[4] = tested on: MC3T3-E1 osteoblast-like cells; format: cell-based, mouse; details: for level of MC3T3 cell attachment / enhancement in the level of MC3T3 osteoprogenitor cell attachment / EC50: Fig. 2; for enhancement in the level of MC3T3 osteoprogenitor cell attachment: coating concentration as low as 1 μM; for EC50: read-out: half-maximal effect on MC3T3 cell attachment, peptide solution phase (coating) concentration, 30,000 cells/well, serum-free, 2 h, 37°C; for maximal increase of MC3T3 cell attachment: solution phase concentrations as high as 50 – 200 μM, control = uncoated wells
Summary of the method: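 Non-tissue-culture 96-well polystyrene was coated overnight with peptide solutions, washed, aftercoated with BSA and washed again; uncoated wells served as control. MC3T3-E1 cells were grown in MEM-α with 5% FBS and 5% NCS, then plated at 30,000 cells/well in serum-free medium for 2 h at 37°C. After three PBS washes, attachment was quantified by hexosaminidase activity as % of control. Mean ± SEM, ≥3 independent cultures.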

Substance: BSP peptide 278-302 [P4]
attachment potency greater than that of peptide P2 (281-290) [1]: 1-2 orders of magnitude

Substance: arg-gly-asp [RGD, reference compound]
block of the attachment of cells to the hBSP peptides ([2]; soluble RGD, MC3T3 cells): 80-90%

Substance: hBSP peptide 278-290 [DB2]
maximal percentage increase in the attachment of MG63 cells [3]: 422 ± 41% | residual MC3T3 cell attachment activity after preincubating cells with RGD ([2]; 500 μM RGD): 10-20 % of control

EC50 [4]: ~1000 nM
Substance: hBSP peptide 278-292 [DB4]
maximal percentage increase in the attachment of MG63 cells [3]: 731 ± 100% | level of MC3T3 cell attachment ([4]; 1 μM coating solution): 380 % of control | level of MC3T3 cell attachment ([4]; 10 μM coating solution, % of control): 540% | level of MC3T3 cell attachment ([4]; 50 μM coating solution, % of control): 590% | level of MC3T3 cell attachment ([4]; 100 μM coating solution, % of control): 670% | level of MC3T3 cell attachment ([4]; 200 μM coating solution, % of control): 710% | enhancement in the level of MC3T3 osteoprogenitor cell attachment [4]: several-fold | cell attachment activity remaining after preincubating cells with RGD ([2]; 1 μM RGD, MC3T3 cells): 28 ± 10% | cell attachment activity remaining after preincubating cells with RGD ([2]; 500 μM RGD, MC3T3 cells): 14 ± 9%

EC50 [4]: ~1000 nM
Substance: hBSP peptide 278-293 [P3]
attachment potency greater than that of peptide P2 (281-290) [1]: 1-2 orders of magnitude | enhancement in the level of MC3T3 osteoprogenitor cell attachment [4]: several-fold | residual MC3T3 cell attachment activity after preincubating cells with RGD ([2]; 500 μM RGD): 10-20 % of control

Substance: hBSP peptide 279-292 [DB5]
maximal increase of MC3T3 cell attachment [4]: 150-300 % of control

Substance: hBSP peptide 279-293 [DB3]
maximal percentage increase in the attachment of MG63 cells [3]: 228 ± 14%

Substance: hBSP peptide 281-293 [DB1]
maximal percentage increase in the attachment of MG63 cells [3]: 371 ± 21% | maximal increase of MC3T3 cell attachment [4]: 150-300 % of control | residual MC3T3 cell attachment activity after preincubating cells with RGD ([2]; 500 μM RGD): 10-20 % of control
